Screening data deposited in PubChem by The Scripps Research Institute Molecular Screening Center.
The list is not random: actives were taken first. Their share in the collection is about 3.9%.
TAAR1 antagonist – antagonists of human TAAR1; actives 1.5% (n = 360,000); inhibition, % at 3 µM; AID 624466; CHO RD-HGA16 TAAR1, Fluo-8 calcium fluorescence, antagonist;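 active = inhibition above a per-plate cutoff, the mean inhibition of test compounds on that plate plus 3 SD, cut at about 49% in these data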;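 note: 0% = DMSO plus EC80 beta-PEA response and 100% = DMSO alone without agonist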
Target sequence (Q96RJ0 whole entry, looked up): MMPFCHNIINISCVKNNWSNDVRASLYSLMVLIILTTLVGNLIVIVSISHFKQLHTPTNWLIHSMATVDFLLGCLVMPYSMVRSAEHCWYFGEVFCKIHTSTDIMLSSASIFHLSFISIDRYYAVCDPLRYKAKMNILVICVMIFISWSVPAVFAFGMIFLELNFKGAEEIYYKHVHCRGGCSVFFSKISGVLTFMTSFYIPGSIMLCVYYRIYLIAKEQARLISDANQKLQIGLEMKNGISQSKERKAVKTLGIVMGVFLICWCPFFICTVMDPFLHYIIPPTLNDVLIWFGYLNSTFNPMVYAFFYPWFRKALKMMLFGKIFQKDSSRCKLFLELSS
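Material: RD-HGA16 CHO cells with stable hTAAR1 and Gα16; Dosing: single nominal final test compound concentration of 3 µM; Schedule: seeding 17-24 h prior, 75-min 37 °C, 30-min RT dye loading; Detection: kinetic Fluo-8 calcium fluorescence measurement; Measure: % inhibition from peak post-agonist over basal fluorescence ratio; Benchmarks: vehicle and agonist controls.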
CHO parental Ca – counter-screen: ATP calcium response change in parental CHO cells; parental CHO-K1, ATP-induced calcium, Fluo-8 fluorescence; inhibition, % at 5.6 µM; actives 0.63% (n = 330,000); AID 463079;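 active = inhibition above that plate's mean sample inhibition plus 3 SD, cut at about 26% in these data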;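 note: 0% = ATP-challenged DMSO wells and 100% = DMSO wells without ATP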
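material = parental CHO cells | also added = ATP as calcium-mobilizing challenge | dosing = single point at 5.6 µM | detection = intracellular calcium via Fluo-8 no-wash fluorescent dye | read-out = % inhibition | benchmarks = low control ATP plus DMSO, high control DMSO only | repeats = one well per compound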
OX1R antag-1 – antagonists of human orexin 1 receptor (OX1R); OX1R-expressing cells, FRET antagonist read-out; inhibition, % at 6.6 µM; AID 485270; actives 1.8% (n = 330,000); O43613; in the data active = inhibition mostly above about 38%, no sharp cut-off; inactive = mostly below about 40%;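 note: 0% = agonist challenge alone and 100% = reference antagonist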
Target sequence (O43613 whole entry, looked up): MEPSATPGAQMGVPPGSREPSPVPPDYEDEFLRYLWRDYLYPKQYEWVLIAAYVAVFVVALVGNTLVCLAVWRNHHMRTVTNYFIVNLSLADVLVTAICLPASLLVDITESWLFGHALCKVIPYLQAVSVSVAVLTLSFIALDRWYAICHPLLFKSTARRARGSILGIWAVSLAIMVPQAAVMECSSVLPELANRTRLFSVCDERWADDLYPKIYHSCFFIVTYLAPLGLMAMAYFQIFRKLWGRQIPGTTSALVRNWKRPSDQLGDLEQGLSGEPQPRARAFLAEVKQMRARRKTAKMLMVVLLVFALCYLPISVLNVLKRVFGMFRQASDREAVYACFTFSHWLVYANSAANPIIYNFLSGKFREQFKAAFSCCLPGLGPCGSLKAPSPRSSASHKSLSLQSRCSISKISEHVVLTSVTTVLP
TAAR1 ag – human TAAR1 agonism; Q96RJ0; CHO RD-HGA16 TAAR1, Fluo-8 calcium fluorescence; vehicle wells 0%, saturating PEA agonist 100%; activation, % at 3 µM; actives 0.99% (n = 360,000);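 active = activation above the mean activation of all test compounds in the run plus 3 SD, cut at about 38% in these data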
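System: CHO RD-HGA16 cells carrying human TAAR1 plus Gα16; Incubation: 17-24 h seeding, 75 min 37 °C dye, 30 min RT; Measured by: Fluo-8 fluorescence, 5 s baseline then 140 s kinetic read; Control set: DMSO and PEA EC100; Replication: single well for each compound.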
OX1R antag-2 – human HCRTR1 antagonism; O43613; CHO/OX1R cells, Fluo-8 calcium fluorescence, orexin A; inhibition, % at 5 µM; actives 0.43% (n = 330,000); AID 434989;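 active = inhibition above its plate's threshold, mean inhibition of all tested compounds on the plate plus 3 SD, cut at about 37% in these data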;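 note: 0% = orexin A challenge wells and 100% = SB-334867-A antagonist wells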
TAAR1 nonsel count – counter-screen for TAAR1 antagonists: nonselective antagonists | counterscreen cell line, calcium fluorescence, antagonist mode | inhibition, % at 3 µM | AID 651780 | actives 77% (n = 2,400) | shares compounds with TAAR1 antagonist; in the data active = inhibition above about 22%;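 note: CHO-Ga16 host cells stimulated with ATP at an EC80 level; 0% = agonist EC80 plus vehicle and 100% = vehicle without agonist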
TAAR1 antag conf – confirmation of human TAAR1 antagonists. shares compounds with TAAR1 antagonist. TAAR1-expressing cells, fluorescence antagonist read-out. inhibition, % at 3 µM. actives 40% (n = 2,400); in the data active = inhibition above about 49%;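 note: CHO-Ga16 host cells challenged with agonist PEA near its EC80; 0% = agonist at EC80 plus vehicle and 100% = vehicle with no agonist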
Ga16 nonsel ag – counter-screen for TAAR1 antagonists: nonselective Ga16 agonists; actives 18% (n = 2,400); activation, % at 3 µM; AID 651953; Ga16-expressing cells, calcium fluorescence, agonist counterscreen; shares compounds with TAAR1 antagonist; in the data active = activation above about 12%;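 note: 0% = vehicle wells and 100% = saturating stimulus response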
TAAR1 ag count – activates human TAAR1 in antagonist counter-screen; shares compounds with TAAR1 antagonist; hTAAR1 cell line, fluorescence activation, agonist mode; activation, % at 3 µM; actives 2% (n = 2,400); in the data active = activation above about 37%;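 note: CHO cells stably expressing TAAR1 with calcium dye readout; 0% = DMSO vehicle and 100% = full agonist response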
* marks the source's active call; other numbers are inactive results; / = no result given; ! = repeats disagree.

SMILES | TAAR1 antagonist | CHO parental Ca | OX1R antag-1 | TAAR1 ag | OX1R antag-2 | TAAR1 nonsel count | TAAR1 antag conf | Ga16 nonsel ag | TAAR1 ag count
COc1ccc(CCNC(=O)c2ccccc2NC(=O)C2=C(C)OCCS2)cc1OC | 70* | -22 | 41 | 15 | -12 | 30* | 51* | 10 | 15
CC(C)(C)c1ccc(C(=O)N2CCC2(C)C(=O)NCc2ccc3c(c2)OCO3)cc1 (stereo unspecified) | -9 | / | / | 0 | / | / | / | / | /
CCN(CC)c1ccc2nc3ccc(N)cc3[n+](-c3ccccc3)c2c1 | -4 | / | / | 1 | / | / | / | / | /
O=C(NCc1ccccc1Cl)c1ccc(Br)o1 | 104* | -8 | 27 | -3 | -16 | 1 | -7 | -1 | 1
C[C@H](NC(=O)N1CCn2c1nc1ccccc12)C(=O)N1CCCCC1 | -27 | -5 | 2 | 1 | -1 | / | / | / | /
COc1cc(/C=C2\SC(=S)N(CCC(=O)Nc3ccccc3)C2=O)cc(OC)c1OC | 32 | -20 | 20 | 6 | -9 | / | / | / | /
COc1ccc(NC(=O)CN(C)C(=O)c2cc(-c3ccc(Cl)cc3)nc3ccccc23)cc1 | 67* | -20 | 21 | 8 | -23 | 30* | 42 | 9 | 6
O=C(Nc1ccc(-c2cn3ccsc3n2)cc1)C1COc2ccccc2O1 (stereo unspecified) | 60* | 8 | 50 | 24 | 6 | 38* | 56* | 15* | 11
Cc1onc(-c2c(F)cccc2Cl)c1C(=O)Nc1cccc(S(=O)(=O)N2CCOCC2)c1 | 50* | -11 | 14 | 14 | 4 | 26* | 39 | 8 | 11
O=c1[nH]c2ccc(S(=O)(=O)NCCO)cc2[nH]1 | -2 | -9 | 13 | 11 | -16 | / | / | / | /
CC(=O)Nc1ccc(CN2C(=O)C(CCc3ccccc3)ON=C2c2cnccn2)cc1 (stereo unspecified) | 76* | / | / | 20 | / | 29* | 54* | 11 | 10
O=C(CSc1nnc(Nc2ccccc2)s1)Nc1ccc(S(=O)(=O)N2CCOCC2)cc1 | 57* | 22 | 47 | 26 | 25 | 36* | 37 | 8 | 12
Cc1c(Cl)c([N+](=O)[O-])nn1Cc1ccc(C(=O)N/N=C\c2cccc(Br)c2)o1 | 65* | -2 | 56 | 9 | 27 | 35* | 44 | 7 | 2
COc1cccc(NC(=O)CN(C)C(=O)c2cc(-c3ccccc3)nc3ccc(C)cc23)c1 | 74* | / | / | 11 | / | 40* | 61* | 10 | 7
CCN(CC(=O)Nc1c(F)cccc1F)C(=O)C1CCN(c2ncnc3sc(C)c(C)c23)CC1 | 58* | -34 | 25 | 13 | -27 | 23* | 39 | 8 | 5
OCCNc1nc(NCc2ccccc2)c2ccccc2n1 | -10 | -6 | 4 | 1 | -21 | / | / | / | /
NC(=S)N/N=C/c1ccc(-c2ccc([N+](=O)[O-])cc2)o1 | 3 | -6 | 21 | 5 | -10 | / | / | / | /
Cn1cccc1/C=N\NC(=O)C1COc2ccc(C(C)(C)C)cc2O1 (stereo unspecified) | 51* | -15 | 8 | 0 | -3 | 25* | 39 | 7 | 1
COc1ccc(-c2ccc3c(n2)CCCN3S(=O)(=O)c2cccs2)cc1 | 81* | / | / | 13 | / | 42* | 64* | 11 | 13
O=C(c1ccc(S(=O)(=O)Cc2ccccc2Cl)c([N+](=O)[O-])c1)N1CCN(c2ccccn2)CC1 | 69* | -25 | 55 | 17 | -12 | 38* | 53* | 15* | 14
C/C(=N\NC(=O)c1ccncc1)c1cccc(NC(=O)c2ccc(C(C)(C)C)cc2)c1 | 76* | -12 | 26 | 10 | -28 | 37* | 54* | 11 | 8
O=S(=O)(c1cccc(F)c1)N1CCN(c2nc(-c3cccnc3)nc3ccccc23)CC1 | 61* | -17 | 19 | 21 | -6 | 24* | 54* | 8 | 11
COc1cccc(OC)c1C(=O)Nc1ccc(C)cc1C(=O)c1ccccc1 | 21 | -30 | 13 | 10 | -22 | / | / | / | /
COc1ccc(CCNc2oc(COc3ccccc3F)nc2C#N)cc1OC | 59* | -5 | 26 | 16 | -10 | 37* | 49* | 12* | 10
COc1ccc(OC)c(CCNC(=O)Cn2nc(C)c3c(C)n(-c4ccc(C)cc4)nc3c2=O)c1 | -5 | -22 | 13 | 5 | -19 | / | / | / | /
SMILES | TAAR1 antagonist | CHO parental Ca | OX1R antag-1 | TAAR1 ag | OX1R antag-2 | TAAR1 nonsel count | TAAR1 antag conf | Ga16 nonsel ag | TAAR1 ag count
CCN(CC)C(=O)[C@H]1C[C@@H]2[C@H](C[C@@H](c3ccccc3)[C@H]1C)N(c1ccc(F)cc1)C(=O)N2CCCOc1ccccc1 | 69* | / | / | 4 | / | 30* | 58* | 5 | 5
COc1ccc(-c2noc(CCC(=O)NCc3cccnc3)n2)cc1 | 22 | -9 | 16 | 1 | -6 | / | / | / | /
CN(Cc1ccccc1)C(=O)c1ccc(NC(=O)C2CCN(C(=O)OC(C)(C)C)CC2)cc1 | 60* | 13 | 18 | 23 | 42 | 47* | 43 | 14* | 14
CC1CN(C(=O)C2(C)CC2(Cl)Cl)CC(C)O1 (stereo unspecified) | -6 | 3 | 8 | 1 | -2 | / | / | / | /
CC(=O)c1ccc(N2CCN(C(=O)c3cc(-c4cccnc4)nc4ccc(Br)cc34)CC2)cc1 | 76* | -10 | 5 | 25 | -9 | 27* | 49* | 13* | 21
CC(C)=CCC[C@H](C)C[C@@H]1Cc2[nH][nH]c(=O)c2[C@H](c2ccc(Cl)cc2)O1 | 8 | / | / | -2 | / | / | / | / | /
C/C=C(/C)C(=O)O[C@@H]1c2c(ccc3ccc(=O)oc23)O[C@@H]1C(C)(C)OC(=O)/C(C)=C\C | 59* | 29 | 53 | 6 | 12 | 21 | 24 | 9 | 3
COc1ccc(Nc2ncc(C(=O)N3CCN(c4ccc(F)cc4)CC3)c3ccccc23)cc1 | 55* | 10 | 12 | 25 | 11 | 37* | 54* | 11 | 8
Cc1nn(C)c(C(=O)Nc2ccc3c(c2)OCO3)c1[N+](=O)[O-] | -4 | / | / | 0 | / | / | / | / | /
O=C(NCc1ccccc1)/C(=C\c1ccc(F)cc1)NC(=O)c1ccco1 | -14 | / | / | 3 | / | / | / | / | /
COC(=O)c1ccccc1NC(=O)CSc1nnnn1-c1ccc(C)cc1C | 50* | 0 | -3 | 14 | -27 | 30* | 32 | 4 | 3
COc1ccc(C(=O)c2c(C(F)(F)F)oc3c2C(=O)c2ccccc2C3=O)cc1 | / | -29 | 49 | / | -26 | / | / | / | /
